# In ChEMBL document CHEMBL2086379, “Novel pyrimidopyrimidine derivatives for inhibition of cellular proliferation and motility induced by h-prune in breast cancer” (Eur J Med Chem, 2012):
# Active and inactive are the calls of the source. No cut-off for these calls is given here.
# What was measured:
# [1] = biological target: T1, Exopolyphosphatase PRUNE1 (Homo sapiens, UniProt Q86TP1); test: Inhibition of human prune assessed as reduction of cAMP-phosphodiesterase activity
# T1 sequence (Q86TP1 whole entry): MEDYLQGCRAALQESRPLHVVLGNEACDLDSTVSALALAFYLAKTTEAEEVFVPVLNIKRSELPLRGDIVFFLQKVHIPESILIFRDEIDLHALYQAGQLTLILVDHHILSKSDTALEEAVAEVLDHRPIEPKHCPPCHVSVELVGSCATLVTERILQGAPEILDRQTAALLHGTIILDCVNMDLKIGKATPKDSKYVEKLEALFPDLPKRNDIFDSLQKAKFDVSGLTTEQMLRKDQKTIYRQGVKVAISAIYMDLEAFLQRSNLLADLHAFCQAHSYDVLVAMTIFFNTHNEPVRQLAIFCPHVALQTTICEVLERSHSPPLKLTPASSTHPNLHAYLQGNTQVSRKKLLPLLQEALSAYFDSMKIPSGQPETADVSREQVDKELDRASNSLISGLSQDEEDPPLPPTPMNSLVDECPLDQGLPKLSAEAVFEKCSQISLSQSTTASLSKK
# [2] = Inhibition of cell proliferation of human MDA-MB-231T cells expressing human-prune assessed as cell index levels at 50 uM measured 24 hrs post dose by xCelligence system based real time cell analysis method (reference value: 1.777 cell index); type: functional
# Outline: (§1)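 Compound or DMSO added once when cell index reached 1.0–1.2 (50–60% confluence). CI read every 5 min for up to 54–56 h at 37 °C, 5% CO2, normalised to time of addition. Compounds at 50 µM (dose-response runs also 100 µM). Two independent experiments; Student's t test.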
# Homo sapiens [3] = organism: Homo sapiens; test: Inhibition of cell motility in human MDA-MB-231T cells expressing human-prune at 8 uM by 2D cell migration assay; type: functional, cell-based
# Homo sapiens [4] = organism: Homo sapiens; test: Inhibition of cell proliferation of human MDA-MB-231T cells expressing human-prune assessed as cell index levels at 50 uM measured 9 to 54 hrs post dose by xCelligence system based real time cell analysis method; type: functional; outline: as §1
# Homo sapiens [5] = organism: Homo sapiens; test: Inhibition of cell proliferation of human MDA-MB-231T cells expressing human-prune assessed as cell index levels at 50 uM measured 5 hrs post dose by xCelligence system based real time cell analysis method; type: functional; outline: as §1
# [6] = biological target: T2, Exopolyphosphatase PRUNE1 (Homo sapiens) (UniProt Q86TP1); test: Inhibition of human prune expressed in human MDA-435-c100 cells at 1 uM assessed as reduction of cAMP-phosphodiesterase activity using whole cell protein extracts by SPA; type: cell-based
# T2 sequence (whole entry): T1 sequence (Q86TP1 whole entry)
# [7] = biological target: T1, Exopolyphosphatase PRUNE1; test: Inhibition of purified human prune assessed as reduction of cAMP-phosphodiesterase activity by SPA
IC50 [1] [nM],inhibition [6],IC50 [7] [nM],Compound,Activity [2],inhibition (Homo sapiens [3]),inhibition (Homo sapiens [4]),inhibition (Homo sapiens [5])
780,–,–,OCCN(CCO)c1nc(N2CCCCC2)c2nc(N(CCO)CCO)nc(N3CCCCC3)c2n1 [DIPYRIDAMOLE],1.472,Active,Active,inactive
–,Active,210,COc1ccc(CNc2nc(N(CCO)CCO)nc3c(NCc4ccc(OC)cc4)nc(N(CCO)CCO)nc23)cc1,1.185,Active,–,inactive
